From ChEMBL document CHEMBL2321684, “Novel hybrids of optically active ring-opened 3-n-butylphthalide derivative and isosorbide as potential anti-ischemic stroke agents” (J Med Chem, 2013) come the findings set out here.

Structures can show the parent of a compound that is named as a salt. Active and inactive are the calls of the source. The calls are words filed in the database; no cut-off is given here.

The IC50 is the concentration that gives 50% inhibition. In general, inhibition refers to the change of the read-out against control, counted positive when it falls.

Assay [1] in a line: Antiplatelet aggregation activity in rabbit platelets assessed as inhibition of arachidonic acid-induced platelet aggregation incubated for 5 mins prior to arachidonic acid-challenge measured within 5 mins by Born's turbidimetric analysis. Type of assay: functional, cell-based. The following applies: Oryctolagus cuniculus. An outline of the steps: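 Rabbit citrated PRP was adjusted to 400−450 × 10⁹ platelets/L and preincubated for 5 min at 37 °C with vehicle DMSO or compound at 0.1−1.6 mM (at least five concentrations). Aggregation was induced with arachidonic acid (0.33 mM, per the methods text). Maximum aggregation rate was recorded over 5 min by Born's turbidimetry, and IC₅₀ was derived from inhibition versus vehicle (mean ± SD).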

A short description of assay [2]: Antiplatelet aggregation activity in rabbit platelets assessed as inhibition of ADP-induced platelet aggregation incubated for 5 mins prior to ADP-challenge measured within 5 mins by Born's turbidimetric analysis. It counts as functional, cell-based. To be noted: Oryctolagus cuniculus.
A further assay relates to Mus musculus. The assay is described as follows: Antithrombotic activity in Swiss ICR mouse assessed as inhibition of collagen/adrenaline-induced acute systemic vascular thromboembolism at 160 mg/kg, po administered for 7 days prior to collagen/adrenaline-challenge measured up to 15 mins relative to control. It counts as functional, organism-based. Also on record: dose 160 mg/kg. An outline of the steps:
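Male Swiss ICR mice (30−35 g), n = 15 per group, dosed by gavage daily for 7 days in DMSO vehicle. Two hours after the last dose, mice received collagen (0.21 mg/kg) plus adrenaline (44.5 μg/kg) iv. Survival was monitored for 15 min and reported as % surviving.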

Assay [3] can be described thus: Antiplatelet aggregation activity in rabbit platelets assessed as inhibition of ADP-induced platelet aggregation at 1 mM incubated for 5 mins prior to ADP-challenge measured within 5 mins by Born's turbidimetric analysis relative to control. To be noted: Oryctolagus cuniculus. Type of assay: functional. Summed up:
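Rabbit carotid blood was citrated (3.8%, 9:1). PRP was adjusted with PPP to 400−450 × 10⁹ platelets/L. PRP was preincubated with compound or DMSO for 5 min at 37 °C, then aggregation was induced with ADP at 10 μM. Maximum aggregation rate was recorded over 5 min using Born's turbidimetry. Inhibition % was calculated versus vehicle; n = 6, mean ± SD.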

Turning to `CCCC[C@@H](OC(C)=O)c1ccccc1C(=O)O[C@H]1CO[C@H]2[C@@H]1OC[C@H]2OC(=O)c1ccccc1[C@@H](CCCC)OC(C)=O`, the figures for the IC50 in assay [1] and in assay [2] were 570 µM and 710 µM, respectively.
On to `CCCC[C@H](OC(C)=O)c1ccccc1C(=O)O[C@H]1CO[C@H]2[C@@H]1OC[C@H]2OC(=O)c1ccccc1[C@H](CCCC)OC(C)=O`, for which the IC50 in assay [1] is 210 µM; in assay [2] it was 330 µM.
As to `CC(=O)Oc1ccccc1C(=O)O` [ASPIRIN], in the assay with Mus musculus, the result was Active. Further, the IC50 in assay [1] turned out to be 140 µM.
For `CCCC[C@H](OC(=O)CN1CCN(C)CC1)c1ccccc1C(=O)O[C@H]1CO[C@H]2[C@@H]1OC[C@H]2O[N+](=O)[O-]`, the inhibition at 1000 µM in assay [3] stood at 6.94%.
`CCCC[C@H](OC(=O)CN1CCN(C)CC1)c1ccccc1C(=O)O[C@@H]1CO[C@H]2[C@@H]1OC[C@@H]2O`: in assay [3], the inhibition at 1000 µM is 6.94%.
On to `CCCC[C@@H](OC(=O)CN1CCN(CCO)CC1)c1ccccc1C(=O)O[C@H]1CO[C@H]2[C@@H]1OC[C@H]2OC(=O)c1ccccc1[C@@H](CCCC)OC(=O)CN1CCN(CCO)CC1`, for which the IC50 in assay [1] was found to be 630 µM; in assay [2], 750 µM.
On to `CCCC[C@H](OC(=O)CN1CCN(C)CC1)c1ccccc1C(=O)O[C@H]1CO[C@H]2[C@@H]1OC[C@H]2O`, for which, in assay [3], the inhibition at 1000 µM came out at 6.94%.
Regarding `O[C@@H]1CO[C@H]2[C@@H]1OC[C@@H]2O` [ISOSORBIDE], in assay [3], the inhibition at 1000 µM was determined as 6.94%. Besides, the IC50 in assay [1] worked out at 1680 µM; in assay [2], 1350 µM.
For `CCCC[C@H](OC(=O)CN1CCN(C)CC1)c1ccccc1C(=O)O[C@@H]1CO[C@H]2[C@@H]1OC[C@@H]2O[N+](=O)[O-]`, the inhibition at 1000 µM in assay [3] is 6.94%.
For the compound `CCCC[C@@H](OC(=O)CN1CCOCC1)c1ccccc1C(=O)O[C@H]1CO[C@H]2[C@@H]1OC[C@H]2OC(=O)c1ccccc1[C@@H](CCCC)OC(=O)CN1CCOCC1`, the IC50 in assay [1] stood at 800 µM; in assay [2], 940 µM.
Regarding `CCCC[C@@H](OC(=O)CN1CCN(C)CC1)c1ccccc1C(=O)O[C@H]1CO[C@H]2[C@@H]1OC[C@H]2OC(=O)c1ccccc1[C@@H](CCCC)OC(=O)CN1CCN(C)CC1`, the IC50 amounted to 270 µM in assay [1] and 360 µM in assay [2].
As to `CCCC[C@H](OC(=O)CN1CCCC1)c1ccccc1C(=O)O[C@H]1CO[C@H]2[C@@H]1OC[C@H]2OC(=O)c1ccccc1[C@H](CCCC)OC(=O)CN1CCCC1`, the IC50 was determined as 640 µM in assay [1] and 800 µM in assay [2].
In the case of `CCCC[C@H](OC(=O)CN1CCOCC1)c1ccccc1C(=O)O[C@H]1CO[C@H]2[C@@H]1OC[C@H]2OC(=O)c1ccccc1[C@H](CCCC)OC(=O)CN1CCOCC1`, the IC50 came to 320 µM in assay [1] and 450 µM in assay [2].
As for `Clc1ccccc1CN1CCc2sccc2C1` [TICLOPIDINE HYDROCHLORIDE], the IC50 in assay [2] is 360 µM.
On to `CCCC[C@H](OC(=O)CN1CCN(C)CC1)c1ccccc1C(=O)O`, for which the inhibition at 1000 µM in assay [3] turned out to be 6.94%.
`CCCC[C@@H](OC(=O)CN1CCCC1)c1ccccc1C(=O)O[C@H]1CO[C@H]2[C@@H]1OC[C@H]2OC(=O)c1ccccc1[C@@H](CCCC)OC(=O)CN1CCCC1`: the IC50 in assay [1] was determined as 910 µM; in assay [2], 1000 µM.
With `CCCC[C@H](OC(=O)CN1CCN(CCO)CC1)c1ccccc1C(=O)O[C@H]1CO[C@H]2[C@@H]1OC[C@H]2OC(=O)c1ccccc1[C@H](CCCC)OC(=O)CN1CCN(CCO)CC1`, the IC50 in assay [1] was 360 µM; in assay [2] it was 490 µM.
